{"source": "ChEMBL document CHEMBL4765399", "about": "“Design, synthesis, and biological evaluation of 5-((8-methoxy-2-methylquinolin-4-yl)amino)-1H-indole-2-carbohydrazide derivatives as novel Nur77 modulators” (Eur J Med Chem, 2020)", "key": {"HepG2 [1]": {"system": "HepG2", "experiment": "Inhibition of colony formation in human HepG2 cells at 2 uM incubated for 24 hrs measured after cell culturing for 15 days in normal medium by crystal violet staining based assay", "assay_type": "functional", "details": "time 16.0 day", "procedure,_shortened": "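500 HepG2, QGY-7703 or SMMC-7721 cells per well allowed to attach 24 h, exposed to DMSO or 2.0 µM for 24 h, then grown 15 days in plain medium. Colonies fixed 30 min in 4% paraformaldehyde, stained 15 min with 0.1% crystal violet, photographed and counted.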"}, "HepG2 [2]": {"system": "HepG2", "experiment": "Antitumor activity against human HepG2 cells xenografted in BALB/c mouse assessed as induction of autophagy by measuring increase in Beclin1 level in tumor tissue at 10 to 20 mg/kg/day, ip administered for 15 days by immunohistochemical analysis", "assay_type": "functional, organism-based", "details": "dose 10-20 mg/kg/day, time 15.0 day", "procedure,_shortened": "(§1)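 HepG2 cells (5×10^6) injected subcutaneously into flanks of 4-week-old male Balb/c nude mice. At about 100 mm³, 15 mice were randomized to vehicle, 10 or 20 mg/kg i.p. once daily for 15 days. Tumors were then excised for immunostaining of paraffin sections (5 μm) or for western blot.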"}, "HepG2 [3]": {"system": "HepG2", "experiment": "Induction of apoptosis in human HepG2 cells assessed as early apoptotic cells at 2 uM incubated for 12 hrs by Annexin V-FITC/PI staining based flow cytometry (reference value: 3.99 to 5.35%)", "assay_type": "functional"}, "HepG2 [4]": {"system": "HepG2", "experiment": "Induction of endoplasmic reticulum stress in human HepG2 cells assessed as increase in PDI protein expression at 2 uM incubated for 6 hrs by confocal microsocopic analysis", "assay_type": "functional, cell-based", "procedure,_shortened": "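HepG2, or HepG2 plus shNur77 HepG2, treated with 2.0 µM for 6 h, fixed in 4% paraformaldehyde 20 min, permeabilised 0.1% Triton X-100, blocked in 5% BSA, stained with PDI antibody and imaged by confocal fluorescence microscopy.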"}, "HepG2 [5]": {"system": "HepG2", "experiment": "Antitumor activity against human HepG2 cells xenografted in BALB/c mouse assessed as induction of ER stress by measuring increase in CHOP level in tumor tissue at 10 to 20 mg/kg/day, ip administered for 15 days by western blot analysis", "assay_type": "functional, organism-based", "details": "dose 10-20 mg/kg/day, time 15.0 day", "procedure,_shortened": "as §1"}, "HepG2 [6]": {"system": "HepG2", "experiment": "Induction of apoptosis in human HepG2 cells transfected with shRNA assessed as early apoptotic cells at 2 uM incubated for 12 hrs by Annexin V-FITC/PI staining based flow cytometry (reference value: 5.09%)", "assay_type": "functional"}, "HepG2 [7]": {"system": "HepG2", "experiment": "Antiproliferative activity against human HepG2 cells assessed as reduction in cell viability incubated for 48 hrs by MTT assay", "assay_type": "functional, cell-based", "details": "HepG2, 48 h", "procedure,_shortened": "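MTT assay after 48 h exposure at six concentrations, range chosen by cytotoxicity. Inhibition = (ODcontrol − ODtest)/ODcontrol × 100%; IC50 is the concentration halving OD versus untreated cells. Means ± SD of three independent determinations. HepG2 and SMMC-7721 grown in DMEM, QGY-7703 and LO2 in RPMI 1640, with 10% FBS at 37 °C.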"}, "HepG2 [8]": {"system": "HepG2", "experiment": "Induction of endoplasmic reticulum stress in Nur77 […] human HepG2 cells assessed as bip protein expression at 2 uM incubated for 6 to 12 hrs by Western blot analysis", "assay_type": "functional, cell-based", "details": "time 6-12 hrs", "procedure,_shortened": "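HepG2 and shNur77 HepG2 exposed to DMSO or 2.0 µM for 6 and 12 h; lysates immunoblotted for TRB3, Bip, CHOP and Nur77 (SDS-PAGE, nitrocellulose, overnight primary antibodies, HRP secondary, chemiluminescence).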"}, "HepG2 [9]": {"system": "HepG2", "experiment": "Antitumor activity against human HepG2 cells xenografted in BALB/c mouse assessed as tumor weight at 10 mg/kg/day, ip administered for 15 days (reference value: 0.86 +/- 0.18 g)", "assay_type": "functional", "details": "dose 20 mg/kg/day; time 15 day; in the assay text read “20 mg/kg/day” for “10 mg/kg/day”", "procedure,_shortened": "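Subcutaneous flank xenograft of 5×10^6 HepG2 cells in 4-week-old male Balb/c nude mice. At about 100 mm³, 15 mice were randomized into three groups: vehicle, 10 or 20 mg/kg i.p. daily for 15 days. Tumor size was measured every day, and tumors were excised and weighed at the end.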"}, "HepG2 [10]": {"system": "HepG2", "experiment": "Disruption of mitochondrial membrane potential in human HepG2 cells assessed as green fluorescence intensity at 2 uM incubated for 12 hrs by JC-1 staining based flow cytometry (reference value: 41669 units)", "assay_type": "functional"}, "[11]": {"molecular_target": "Nuclear receptor subfamily 4immunitygroup A member 1 (Homo sapiens, UniProt P22736)", "sequence (P22736 whole entry, the tested form may be a part)": "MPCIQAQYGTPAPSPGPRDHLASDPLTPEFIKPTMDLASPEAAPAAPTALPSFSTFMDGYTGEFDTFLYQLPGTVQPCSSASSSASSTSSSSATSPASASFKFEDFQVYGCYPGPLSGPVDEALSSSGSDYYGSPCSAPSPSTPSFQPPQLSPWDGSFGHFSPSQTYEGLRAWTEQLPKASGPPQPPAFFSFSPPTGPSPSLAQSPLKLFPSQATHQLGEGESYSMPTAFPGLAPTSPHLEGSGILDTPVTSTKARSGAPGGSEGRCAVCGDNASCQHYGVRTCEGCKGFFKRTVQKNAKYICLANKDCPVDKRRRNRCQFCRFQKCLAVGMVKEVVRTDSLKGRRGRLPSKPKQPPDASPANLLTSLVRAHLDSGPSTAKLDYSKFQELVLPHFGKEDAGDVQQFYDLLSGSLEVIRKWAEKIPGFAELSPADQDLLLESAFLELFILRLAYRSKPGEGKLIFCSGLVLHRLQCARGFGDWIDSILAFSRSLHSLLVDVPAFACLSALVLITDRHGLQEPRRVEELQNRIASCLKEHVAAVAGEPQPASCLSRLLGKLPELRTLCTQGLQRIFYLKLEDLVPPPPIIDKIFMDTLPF", "experiment": "Binding affinity to Nur77 ligand binding domain (unknown origin) assessed as dissociation constant by fluorescence titration based analysis", "procedure,_shortened": "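Intrinsic tryptophan fluorescence quench: 1 μM Nur77-LBD titrated with 0–4 μM ligand in about 0.2 μM steps (20 points). After 30 min at room temperature, read at 25 °C, excitation 280 nm, emission 340 nm. KD fitted to a two-state 1:1 complex model.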"}, "HepG2 [12]": {"system": "HepG2", "experiment": "Induction of apoptosis in human HepG2 cells assessed as Bax/Bcl-2 ratio at 2 uM pretreated with autophagy inhibitor, 3-methyladenine for 2 hrs followed by incubation with compound for 12 hrs by Western blot analysis", "assay_type": "functional, cell-based"}, "HepG2 [13]": {"system": "HepG2", "experiment": "Induction of apoptosis in human HepG2 cells assessed as cleaved PARP expression at 2 uM pretreated with ER stress inhibitor, 4-PBA for 2 hrs followed by incubation with compound for 12 hrs by Western blot analysis", "assay_type": "functional, cell-based", "procedure,_shortened": "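HepG2 cells grown to confluence were pretreated 2 h with 2 mM 3-MA (autophagy inhibitor) or 2 mM 4-PBA (ER stress inhibitor), then exposed to compound for 12 h. Proteins (40–80 µg, RIPA lysate) were resolved by SDS-PAGE and blotted for PARP, cleaved caspase-3/-9, Bcl-2 and Bax, with chemiluminescent detection.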"}, "QGY-7703": {"system": "QGY-7703", "experiment": "Induction of endoplasmic reticulum stress in human QGY-7703 cells assessed as increase in CHOP protein expression incubated for 12 hrs by Western blot analysis", "assay_type": "functional, cell-based", "details": "dose 0.5-2 µM", "procedure,_shortened": "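HepG2, QGY-7703 and SMMC-7721 treated with graded concentrations for 12 h. Lysed in RIPA with inhibitors; 40-80 µg protein separated by SDS-PAGE, blotted to nitrocellulose, blocked 1 h in 5% milk, primary antibodies overnight (LC3, Beclin1, Bip, CHOP, TRB3), HRP secondaries, chemiluminescence.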"}, "HepG2 [14]": {"system": "HepG2", "experiment": "Induction of endoplasmic reticulum stress in human HepG2 cells assessed as increase in TRB3 expression at 2 uM measured after 1 to 4 hrs by Western blot analysis", "assay_type": "functional, cell-based", "details": "time 1-4 hrs", "procedure,_shortened": "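HepG2 exposed to 2.0 µM over a time course; Nur77, Bip, p-EIF2a, TRB3 and LC3 levels followed by Western blot of RIPA lysates.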"}, "HepG2 [15]": {"system": "HepG2", "experiment": "Induction of apoptosis in human HepG2 cells assessed as necrotic cells at 2 uM incubated for 12 hrs by Annexin V-FITC/PI staining based flow cytometry (reference value: 0.068 to 0.23%)", "assay_type": "functional"}, "HepG2 [16]": {"system": "HepG2", "experiment": "Induction of autophagy in human HepG2 cells assessed as p62 degradation by western blot analysis", "assay_type": "functional, cell-based"}, "Mus musculus": {"system": "Mus musculus", "experiment": "Upregulation of Nur77 expression in tumor tissue of BALB/c mouse xenografted with human HepG2 cells at 10 to 20 mg/kg/day, ip administered for 15 days by immunohistochemical analysis", "assay_type": "functional, organism-based", "details": "dose 10-20 mg/kg/day, time 15.0 day", "procedure,_shortened": "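Tumours taken from HepG2 xenograft mice after 15 days of daily i.p. dosing (10 or 20 mg/kg) or vehicle. Fixed in 4% paraformaldehyde, paraffin-embedded, cut into 5 µm sections. Immunostained with anti-Nur77 at 1:200.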"}}, "note": "Active and inactive are the calls of the source. The rule behind the calls is not given here."}
{"smiles": "COc1cccc2c(Nc3ccc4[nH]c(C(=O)N/N=C/c5ccc(SC)cc5)cc4c3)cc(C)nc12", "values": [{"measurement": "inhibition", "setting": "HepG2 [1]", "result": "Active"}, {"measurement": "Activity", "setting": "HepG2 [2]", "result": "Active"}, {"measurement": "Activity", "setting": "HepG2 [3]", "result": 13, "unit": "%"}, {"measurement": "Activity", "setting": "HepG2 [4]", "result": "Active"}, {"measurement": "Activity", "setting": "HepG2 [5]", "result": "Active"}, {"measurement": "Activity", "setting": "HepG2 [6]", "result": 16.2, "unit": "%"}, {"measurement": "IC50", "setting": "HepG2 [7]", "result": 600, "unit": "nM"}, {"measurement": "Activity", "setting": "HepG2 [8]", "result": "inactive"}, {"measurement": "Activity", "setting": "HepG2 [9]", "result": 0.24, "unit": "g"}, {"measurement": "Activity", "setting": "HepG2 [10]", "result": 71731, "unit": "U"}, {"measurement": "Kd", "setting": "[11]", "result": 1340, "unit": "nM"}, {"measurement": "Activity", "setting": "HepG2 [12]", "result": "inactive"}, {"measurement": "Activity", "setting": "HepG2 [13]", "result": "inactive"}, {"measurement": "Activity", "setting": "QGY-7703", "result": "Dose-dependent effect"}, {"measurement": "Activity", "setting": "HepG2 [14]", "result": "Active"}, {"measurement": "Activity", "setting": "HepG2 [15]", "result": 0, "unit": "%"}, {"measurement": "Activity", "setting": "HepG2 [16]", "result": "inactive"}, {"measurement": "Activity", "setting": "Mus musculus", "result": "Active"}]}
